Results published in ChEMBL document CHEMBL1125034, “Design and synthesis of 4H-3,1-benzoxazin-4-ones as potent alternate substrate inhibitors of human leukocyte elastase” (J Med Chem, 1990).

Tests used:
[1] = target: T1, Neutrophil elastase (Homo sapiens) (UniProt P08246); test: Component acylation rate constant for interaction with human leukocyte elastase
T1 sequence (whole entry): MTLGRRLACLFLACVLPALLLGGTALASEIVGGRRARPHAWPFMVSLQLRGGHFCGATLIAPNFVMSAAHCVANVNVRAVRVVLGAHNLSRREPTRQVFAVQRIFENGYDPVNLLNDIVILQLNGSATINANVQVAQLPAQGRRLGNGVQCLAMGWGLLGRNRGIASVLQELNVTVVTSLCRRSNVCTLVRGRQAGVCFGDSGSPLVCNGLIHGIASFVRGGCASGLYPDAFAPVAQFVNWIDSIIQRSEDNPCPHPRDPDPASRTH

[2] = Partition coefficient (logD7.4); type: physicochemical; details: octanol/water, pH 7.4
[3] = target: T1, Neutrophil elastase (Homo sapiens); test: Component deacylation rate constant for interaction with human leukocyte elastase
[4] = Alkaline hydrolysis rate of the compound; type: ADME
Outline: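 Alkaline hydrolysis rate constants measured at several pH values at 25 °C. Loss of the long-wavelength UV chromophore (λmax typically 300-345 nm) was followed by spectrophotometer.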

[5] = target: T2, Neutrophil elastase (Homo sapiens, UniProt P08246); test: Inhibition of human leukocyte elastase
T2 sequence (P08246 whole entry): T1 sequence (whole entry)

SMILES	Log kon [1]	logD [2]	Log koff [3]	Log kOH- [4]	Ki [5]
O=c1oc(NCCc2ccccc2)nc2ccccc12	3.05	3.2	-2.72	1.15	1700 nM
O=c1oc(-c2ccccc2)nc2ccccc12	4	–	–	1.79	9550 nM
COc1cc2nc(SCc3ccccc3)oc(=O)c2cc1OC	3.76	–	-1.91	0.96	2140 nM
Cc1nc2c(N)cccc2c(=O)o1	3.3	–	–	2.61	7940 nM
CCc1cccc2c(=O)oc(NC(C)C)nc12	4.38	–	-1.62	–	1000 nM
CC(=O)NCc1nc2ccccc2c(=O)o1	2.24	–	-2.88	1.86	7590 nM
COc1cc2nc(SCc3c[nH]cn3)oc(=O)c2cc1OC	3.84	–	-2.12	1.31	1100 nM
O=c1oc(/C=C/c2ccccc2)nc2ccccc12	2.59	3.9	-2.5	1.57	8130 nM
CCCCNc1nc2cccc(CC)c2c(=O)o1	5.11	3.8	-3.27	0.38	–
NC(=O)[C@H](Cc1ccccc1)Nc1nc2ccccc2c(=O)o1	3.08	–	-3.42	1.26	316 nM
Cc1nc2c(C)cccc2c(=O)o1	–	2.1	–	1.18	7410 nM
Cc1cccc2c(=O)oc(C(C)(C)C)nc12	–	4	–	0.82	55000 nM
CC(C)N(c1nc2ccccc2c(=O)o1)C(C)C	–	3.7	–	0.79	2570 nM
Nc1ccc(CNc2nc3ccccc3c(=O)o2)cc1	–	2	–	1.36	1230 nM
CCOC(=O)CCCNc1nc2ccccc2c(=O)o1	–	2.3	–	1.21	18600 nM
Cc1cccc2c(=O)oc(C(F)(F)F)nc12	4	–	–	3.09	537 nM
CCCNc1nc2cccc(C)c2c(=O)o1	4.75	–	-3.47	–	–
CCC(CC)Nc1nc2cccc(C)c2c(=O)o1	3.89	–	-2.25	–	724 nM
CCSc1nc2ccc(NC(C)=O)cc2c(=O)o1	4	–	–	2.24	1450 nM
CCOC(=O)[C@H](C)Nc1nc2ccccc2c(=O)o1	3.41	–	-2.65	1.31	871 nM

SMILES	Log kon [1]	logD [2]	Log koff [3]	Log kOH- [4]	Ki [5]
Cc1nc2cc3ccccc3cc2c(=O)o1	–	2.8	–	2.19	7240 nM
CC(C)NC(=O)[C@H](CC(N)=O)Nc1nc2ccccc2c(=O)o1	–	0.2	–	1.45	2140 nM
CC(C)Cc1nc2ccccc2c(=O)o1	4.3	–	–	–	2570 nM
CC(C)Nc1nc2ccccc2c(=O)o1	4.77	2.4	-2.51	1.21	–
CCCNC(=O)Nc1ccc2c(=O)oc(NC(C)C)nc2c1	4.1	–	-1.77	0.39	1350 nM
CCCc1cc(N(C)C)cc2nc(NC(C)C)oc(=O)c12	2.81	–	-3.74	-2	282 nM
O=C(c1nc2ccccc2c(=O)o1)[C@@H]1CCCN1	2.95	–	-3	1.69	1120 nM
CC(C)CN(CC(C)C)c1nc2ccccc2c(=O)o1	2.18	–	-3.01	0.68	6460 nM
CC(C)NC(=O)[C@H](CCC(N)=O)Nc1nc2ccccc2c(=O)o1	–	-0.3	–	1.3	550 nM
COC(=O)[C@H](Cc1ccc(O)cc1)Nc1nc2ccccc2c(=O)o1	3.28	0.3	-3.07	1.28	447 nM
O=c1oc(Nc2ccccc2)nc2ccccc12	–	3.5	–	1.18	11000 nM
CCSc1nc2cc(OC)c(OC)cc2c(=O)o1	5	–	–	1.1	1200 nM
CCCCN(CCCC)c1nc2ccccc2c(=O)o1	2.43	–	-2.91	-0.57	4570 nM
CCCC(C)Nc1nc2cccc(C)c2c(=O)o1 (stereo not given)	3.7	–	-2.43	–	741 nM
CNc1nc2cccc(C)c2c(=O)o1	3.69	2.3	-0.82	0.54	–
Cc1cc(N(C)C)cc2nc(NC(C)C)oc(=O)c12	2.01	–	-3.89	-1.61	1260 nM
O=c1oc(NCc2ccccc2)nc2ccccc12	–	2.8	–	1.12	955 nM
CC(C)Nc1nc2cc(N(C)C)ccc2c(=O)o1	3	–	-3.32	-0.74	479 nM
CCC(C)CNc1nc2cccc(C)c2c(=O)o1 (stereo not given)	2.05	–	-4.13	–	661 nM

More lines, in order of falling Ki [5], values ahead:

Log kon [1]	logD [2]	Log koff [3]	Log kOH- [4]	Ki [5]	SMILES
–	0.4	–	1.21	240 nM	NC(=O)[C@@H]1CCCN1c1nc2ccccc2c(=O)o1
–	2.6	–	1.32	214 nM	CC[C@H](C)[C@H](Nc1nc2ccccc2c(=O)o1)C(=O)OC
3.36	3.2	-3.41	1.13	170 nM	COC(=O)[C@H](CC(C)C)Nc1nc2ccccc2c(=O)o1
–	1.6	–	-1.08	115 nM	CCc1cc(N)cc2nc(N3CCCC3C(=O)N[C@@H](CC(C)C)C(N)=O)oc(=O)c12 (stereo not given in full)
–	3.5	–	0.89	112 nM	O=c1oc(NC2CCCCC2)nc2ccccc12
2.36	–	-4.75	-1.09	77.6 nM	Cc1cc(N)cc2nc(NC(C)C)oc(=O)c12
4.32	–	-2.86	1.32	66.1 nM	COC(=O)C(CC(C)C)Nc1nc2ccccc2c(=O)o1 (stereo not given)
–	2.6	–	1.39	46.8 nM	COC(=O)C(Nc1nc2ccccc2c(=O)o1)c1ccccc1 (stereo not given)
4.32	–	-3.1	-0.42	38 nM	COc1cc(C)c2c(=O)oc(NC(C)C)nc2c1
4.16	1.2	-3.27	1.23	37.2 nM	NC(=O)[C@H](Cc1ccccc1)NC(=O)[C@@H]1CCCN1c1nc2ccccc2c(=O)o1
4.58	3.2	-2.85	1.32	37.2 nM	COC(=O)[C@@H](CC(C)C)Nc1nc2ccccc2c(=O)o1
–	2.9	–	2.75	30.9 nM	Cc1cccc2nc(C(F)(F)C(F)(F)C(F)(F)F)oc(=O)c12
5.11	2.9	-2.43	3.14	28.8 nM	Cc1cccc2nc(C(F)(F)F)oc(=O)c12
6.3	–	–	2.01	28.2 nM	CCSc1nc2c(C)cccc2c(=O)o1
–	2.6	–	1.39	27.5 nM	COC(=O)[C@H](Nc1nc2ccccc2c(=O)o1)c1ccccc1
4.18	1	-3.49	1.27	21.4 nM	CC(C)C[C@H](NC(=O)C1CCCN1c1nc2ccccc2c(=O)o1)C(N)=O (stereo not given in full)
4.04	0.8	-3.64	1.26	20.9 nM	CC(C)C[C@H](NC(=O)[C@@H]1CCCN1c1nc2ccccc2c(=O)o1)C(=O)NCC(N)=O
–	1.6	–	-1.26	17 nM	CCc1cc(N)cc2nc(NC(C)C)oc(=O)c12
–	3	–	2.19	8.13 nM	CCSc1nc2ccccc2c(=O)o1
3.41	–	-4.82	-0.23	5.89 nM	Cc1cc(C)c2c(=O)oc(NC(C)C)nc2c1
3.46	–	-4.85	-0.1	4.9 nM	CCOc1nc2cc(N(C)C)ccc2c(=O)o1
3.85	–	-4.95	–	1.58 nM	Cc1cccc2nc(OCC(C)C)oc(=O)c12
5.4	–	-3.45	1.9	1.41 nM	CSc1nc2cccc(C)c2c(=O)o1
6.18	3.6	-2.85	1.58	0.933 nM	CCSc1nc2cccc(C)c2c(=O)o1
7	–	-2.33	2.5	0.468 nM	CCOc1nc2cccc(C(Br)Br)c2c(=O)o1
5.49	–	-4.15	1.17	0.229 nM	CCCc1cccc2nc(OCC)oc(=O)c12
5.54	–	-4.18	1.41	0.191 nM	C/C=C/c1cccc2nc(OCC)oc(=O)c12
